Test results from ChEMBL document CHEMBL3352558, “β-Keto and β-hydroxyphosphonate analogs of biotin-5'-AMP are inhibitors of holocarboxylase synthetase” (Bioorg Med Chem Lett, 2014).
Activity calls are given as the source filed them. No cut-off for these calls is given here.

Columns and labels:
Biotin--protein ligase = biological target: T1, Biotin--protein ligase (Homo sapiens, UniProt P50747); assay: (§1) Inhibition of human recombinant HLCS using P67 as substrate after 2 hrs relative to vehicle-treated control
T1 sequence (P50747 whole entry): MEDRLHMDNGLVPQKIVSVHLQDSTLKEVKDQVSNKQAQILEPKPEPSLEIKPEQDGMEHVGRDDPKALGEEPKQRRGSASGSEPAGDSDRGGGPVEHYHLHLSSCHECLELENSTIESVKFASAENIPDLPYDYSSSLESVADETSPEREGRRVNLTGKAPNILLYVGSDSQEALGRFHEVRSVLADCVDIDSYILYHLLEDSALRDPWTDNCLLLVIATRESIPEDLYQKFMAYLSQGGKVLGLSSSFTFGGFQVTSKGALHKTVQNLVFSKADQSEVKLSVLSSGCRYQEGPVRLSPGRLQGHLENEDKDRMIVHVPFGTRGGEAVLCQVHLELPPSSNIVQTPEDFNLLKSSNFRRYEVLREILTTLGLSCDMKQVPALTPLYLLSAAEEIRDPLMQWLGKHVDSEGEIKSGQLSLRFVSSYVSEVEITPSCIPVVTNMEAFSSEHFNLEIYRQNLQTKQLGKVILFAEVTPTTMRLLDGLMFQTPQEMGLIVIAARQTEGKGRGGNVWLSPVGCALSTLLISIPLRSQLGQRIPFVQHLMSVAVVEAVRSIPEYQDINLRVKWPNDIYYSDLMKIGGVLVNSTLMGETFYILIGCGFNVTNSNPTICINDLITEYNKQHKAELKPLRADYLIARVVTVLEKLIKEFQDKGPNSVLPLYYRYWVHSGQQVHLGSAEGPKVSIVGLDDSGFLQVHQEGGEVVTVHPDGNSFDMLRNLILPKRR

[1] = biological target: T2, Biotin--protein ligase (Homo sapiens) (UniProt P50747); assay: as §1
T2 sequence (whole entry): T1 sequence (P50747 whole entry)

[2] = biological target: T2, Biotin--protein ligase (Homo sapiens); assay: Inhibition of human recombinant HLCS using P67 as substrate at 500 uM after 2 hrs relative to vehicle-treated control
[3] = biological target: T2, Biotin--protein ligase (Homo sapiens); assay: Competitive inhibition of human recombinant HLCS using P67 as substrate by Western blotting analysis in presence of biotin
In short: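 Recombinant HLCS (30 nM) with 2 µM p67 and the activity-assay cofactors; inhibitor fixed at 250 µM or absent, biotin varied 0-360 µM. Reactions stopped with Tricine loading dye and 95°C for 10 min. Biotinylated p67 detected by Western blot with anti-biotin and infrared imaging.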

[4] = Selectivity for Staphylococcus aureus biotin protein ligase over human HLCS
[5] = Binding affinity to Staphylococcus aureus biotin protein ligase

Row | IC50 (Biotin--protein ligase) | Ki (Biotin--protein ligase) | inhibition [1] | inhibition [2] | inhibition [3] | Selectivity ratio [4] | Structure (SMILES) | Ki [5]
1 | 39.7 µM | 2 µM | Dose-dependent effect | 81.3% | Active |  | Nc1ncnc2c1ncn2[C@@H]1O[C@H](COP(=O)(O)CC(=O)CCCC[C@@H]2SC[C@@H]3NC(=O)N[C@@H]32)[C@@H](O)[C@H]1O | 
2 |  |  |  |  | inactive |  | COP(=O)(O)CC(=O)CCCC[C@@H]1SC[C@@H]2NC(=O)N[C@@H]21 | 
3 |  |  |  |  |  | > 1100 | Nc1ncnc2c1ncn2[C@@H]1O[C@H](Cn2cc(CCCC[C@@H]3SC[C@@H]4NC(=O)N[C@@H]43)nn2)[C@@H](O)[C@H]1O | 
4 | 204 µM | 10.4 µM |  | 67.7% | Active |  | Nc1ncnc2c1ncn2[C@@H]1O[C@H](COP(=O)(O)CC(O)CCCC[C@@H]2SC[C@@H]3NC(=O)N[C@@H]32)[C@@H](O)[C@H]1O (stereo partly drawn) | 

Row | Structure (SMILES) | IC50 (Biotin--protein ligase) | Ki (Biotin--protein ligase) | inhibition [1] | inhibition [2] | inhibition [3] | Selectivity ratio [4] | Ki [5]
5 | Nc1ncnc2c1ncn2[C@@H]1O[C@H](COP(=O)(O)OCCCCC[C@@H]2SC[C@@H]3NC(=O)N[C@@H]32)[C@@H](O)[C@H]1O |  |  |  | 98% |  |  | 0.03 µM
